Measured values as given in ChEMBL document CHEMBL3351260, “A new efficient route to 7-aryl-6-fluoro-8-nitroquinolones as potent antibacterial agents” (2014).
Converted amounts (≈) assume the structure as drawn. The source made the active and inactive calls. No cut-off for these calls is given here.

Test system: Candida tropicalis
Assay: Antimicrobial activity against Candida tropicalis ATCC 1369 up to 100 ug/ml after 48 hrs by two-fold broth dilution method
Type: functional, organism-based
Settings: not given
Procedure, shortened: (§1)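 Fungi (yeasts C. tropicalis and S. cerevisiae, mould A. niger) grown in Sabouraud dextrose broth. Inoculum was 1·10³ fungi/mL. Compounds were dissolved in DMSO, which was also loaded as the negative control. Incubation was 30 °C for 48 h. The broth dilution method followed NCCLS reference methods for yeasts and filamentous fungi.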

| SMILES | Activity |
| --- | --- |
| COc1c(C)cc(-c2c(F)cc3c(=O)c(C(=O)O)cn(C4CC4)c3c2[N+](=O)[O-])cc1C | inactive |
| O=C(O)c1cn(C2CC2)c2c([N+](=O)[O-])c(-c3ccc(F)cc3)c(F)cc2c1=O | inactive |
| COc1ccc(-c2c(F)cc3c(=O)c(C(=O)O)cn(C4CC4)c3c2[N+](=O)[O-])cc1 | inactive |
| Cc1ccc(-c2c(F)cc3c(=O)c(C(=O)O)cn(C4CC4)c3c2[N+](=O)[O-])cc1 | inactive |
| Clc1ccc(COC(Cn2ccnc2)c2ccc(Cl)cc2Cl)c(Cl)c1 (stereo unspecified) [MICONAZOLE] | inactive |
| O=C(O)c1cn(C2CC2)c2c([N+](=O)[O-])c(-c3ccccc3)c(F)cc2c1=O | inactive |

Test system: Saccharomyces cerevisiae
Assay: microbe, parasite or virus in culture
Settings: ATCC 9763, 48 h

| SMILES | MIC |
| --- | --- |
| Clc1ccc(COC(Cn2ccnc2)c2ccc(Cl)cc2Cl)c(Cl)c1 (stereo unspecified) [MICONAZOLE] | 12000 ng/mL (≈ 28.8 µM) |

Test system: Aspergillus niger
Assay: Antimicrobial activity against Aspergillus niger ATCC 6275 up to 100 ug/ml after 48 hrs by two-fold broth dilution method
Type: functional, organism-based
Settings: not given
Procedure, shortened: as §1

| SMILES | Activity |
| --- | --- |
| COc1c(C)cc(-c2c(F)cc3c(=O)c(C(=O)O)cn(C4CC4)c3c2[N+](=O)[O-])cc1C | inactive |
| O=C(O)c1cn(C2CC2)c2c([N+](=O)[O-])c(-c3ccc(F)cc3)c(F)cc2c1=O | inactive |
| COc1ccc(-c2c(F)cc3c(=O)c(C(=O)O)cn(C4CC4)c3c2[N+](=O)[O-])cc1 | inactive |
| Cc1ccc(-c2c(F)cc3c(=O)c(C(=O)O)cn(C4CC4)c3c2[N+](=O)[O-])cc1 | inactive |
| Clc1ccc(COC(Cn2ccnc2)c2ccc(Cl)cc2Cl)c(Cl)c1 (stereo unspecified) [MICONAZOLE] | inactive |
| O=C(O)c1cn(C2CC2)c2c([N+](=O)[O-])c(-c3ccccc3)c(F)cc2c1=O | inactive |

Test system: Haemophilus influenzae
Assay: Antimicrobial activity against Haemophilus influenzae ATCC 19418 after 24 hrs by two-fold broth dilution method
Type: functional
Settings: ATCC 19418, 24 h
Procedure, shortened: (§2)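 Bacteria were cultivated on Mueller Hinton medium and inoculated at 5·10⁵ bacteria/mL. Compounds were dissolved in DMSO, with DMSO loaded as the negative control. Samples were incubated at 37 °C for 24 h. The dilution susceptibility method followed the NCCLS standard for aerobically growing bacteria.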

| SMILES | MIC |
| --- | --- |
| COc1c(C)cc(-c2c(F)cc3c(=O)c(C(=O)O)cn(C4CC4)c3c2[N+](=O)[O-])cc1C | 15 ng/mL (≈ 0.0352 µM) |
| COc1ccc(-c2c(F)cc3c(=O)c(C(=O)O)cn(C4CC4)c3c2[N+](=O)[O-])cc1 | 150 ng/mL (≈ 0.377 µM) |
| Cc1ccc(-c2c(F)cc3c(=O)c(C(=O)O)cn(C4CC4)c3c2[N+](=O)[O-])cc1 | 30 ng/mL (≈ 0.0785 µM) |

Now from value to compound:

| MIC | SMILES |
| --- | --- |
| 70 ng/mL (≈ 0.181 µM) | O=C(O)c1cn(C2CC2)c2c([N+](=O)[O-])c(-c3ccc(F)cc3)c(F)cc2c1=O |
| 150 ng/mL (≈ 0.407 µM) | O=C(O)c1cn(C2CC2)c2c([N+](=O)[O-])c(-c3ccccc3)c(F)cc2c1=O |

Test system: Staphylococcus aureus
Assay: Antimicrobial activity against Staphylococcus aureus ATCC 6538 after 24 hrs by two-fold broth dilution method
Type: functional
Settings: ATCC 6538, 24 h
Procedure, shortened: as §2

| SMILES | MIC |
| --- | --- |
| COc1c(C)cc(-c2c(F)cc3c(=O)c(C(=O)O)cn(C4CC4)c3c2[N+](=O)[O-])cc1C | 3 ng/mL (≈ 0.00704 µM) |
| COc1ccc(-c2c(F)cc3c(=O)c(C(=O)O)cn(C4CC4)c3c2[N+](=O)[O-])cc1 | 150 ng/mL (≈ 0.377 µM) |
| Cc1ccc(-c2c(F)cc3c(=O)c(C(=O)O)cn(C4CC4)c3c2[N+](=O)[O-])cc1 | 150 ng/mL (≈ 0.392 µM) |

More lines, now with the values ahead:

| MIC | SMILES |
| --- | --- |
| 150 ng/mL (≈ 0.388 µM) | O=C(O)c1cn(C2CC2)c2c([N+](=O)[O-])c(-c3ccc(F)cc3)c(F)cc2c1=O |
| 150 ng/mL (≈ 0.407 µM) | O=C(O)c1cn(C2CC2)c2c([N+](=O)[O-])c(-c3ccccc3)c(F)cc2c1=O |

Test system: Bacillus spizizenii
Assay: Antimicrobial activity against Bacillus subtilis ATCC 6633 after 24 hrs by two-fold broth dilution method
Type: functional
Settings: ATCC 6633, 24 h
Procedure, shortened: as §2

| SMILES | MIC |
| --- | --- |
| COc1c(C)cc(-c2c(F)cc3c(=O)c(C(=O)O)cn(C4CC4)c3c2[N+](=O)[O-])cc1C | 0.07 ng/mL (≈ 0.000164 µM) |
| COc1ccc(-c2c(F)cc3c(=O)c(C(=O)O)cn(C4CC4)c3c2[N+](=O)[O-])cc1 | 30 ng/mL (≈ 0.0753 µM) |
| Cc1ccc(-c2c(F)cc3c(=O)c(C(=O)O)cn(C4CC4)c3c2[N+](=O)[O-])cc1 | 15 ng/mL (≈ 0.0392 µM) |

Next, values leading:

| MIC | SMILES |
| --- | --- |
| 15 ng/mL (≈ 0.0388 µM) | O=C(O)c1cn(C2CC2)c2c([N+](=O)[O-])c(-c3ccc(F)cc3)c(F)cc2c1=O |
| 15 ng/mL (≈ 0.0407 µM) | O=C(O)c1cn(C2CC2)c2c([N+](=O)[O-])c(-c3ccccc3)c(F)cc2c1=O |

Test system: Saccharomyces cerevisiae
Assay: Antimicrobial activity against Saccharomyces cerevisiae ATCC 9763 up to 100 ug/ml after 48 hrs by two-fold broth dilution method
Type: functional, organism-based
Settings: not given
Procedure, shortened: as §1

| SMILES | Activity |
| --- | --- |
| COc1c(C)cc(-c2c(F)cc3c(=O)c(C(=O)O)cn(C4CC4)c3c2[N+](=O)[O-])cc1C | inactive |
| O=C(O)c1cn(C2CC2)c2c([N+](=O)[O-])c(-c3ccc(F)cc3)c(F)cc2c1=O | inactive |
| COc1ccc(-c2c(F)cc3c(=O)c(C(=O)O)cn(C4CC4)c3c2[N+](=O)[O-])cc1 | inactive |
| Cc1ccc(-c2c(F)cc3c(=O)c(C(=O)O)cn(C4CC4)c3c2[N+](=O)[O-])cc1 | inactive |
| Clc1ccc(COC(Cn2ccnc2)c2ccc(Cl)cc2Cl)c(Cl)c1 (stereo unspecified) [MICONAZOLE] | inactive |
| O=C(O)c1cn(C2CC2)c2c([N+](=O)[O-])c(-c3ccccc3)c(F)cc2c1=O | inactive |

Test system: Candida tropicalis
Assay: Antimicrobial activity against Candida tropicalis ATCC 1369 after 48 hrs by two-fold broth dilution method
Type: functional
Settings: ATCC 1369, 48 h
Procedure, shortened: as §1

| SMILES | MIC |
| --- | --- |
| Clc1ccc(COC(Cn2ccnc2)c2ccc(Cl)cc2Cl)c(Cl)c1 (stereo unspecified) [MICONAZOLE] | 6000 ng/mL (≈ 14.4 µM) |

Test system: Escherichia coli
Assay: Antimicrobial activity against Escherichia coli ATCC 8739 after 24 hrs by two-fold broth dilution method
Type: functional
Settings: ATCC 8739, 24 h
Procedure, shortened: as §2

| SMILES | MIC |
| --- | --- |
| COc1c(C)cc(-c2c(F)cc3c(=O)c(C(=O)O)cn(C4CC4)c3c2[N+](=O)[O-])cc1C | 25000 ng/mL (≈ 58.6 µM) |
| COc1ccc(-c2c(F)cc3c(=O)c(C(=O)O)cn(C4CC4)c3c2[N+](=O)[O-])cc1 | 25000 ng/mL (≈ 62.8 µM) |
| Cc1ccc(-c2c(F)cc3c(=O)c(C(=O)O)cn(C4CC4)c3c2[N+](=O)[O-])cc1 | 3000 ng/mL (≈ 7.85 µM) |

Now from value to compound:

| MIC | SMILES |
| --- | --- |
| 3000 ng/mL (≈ 7.77 µM) | O=C(O)c1cn(C2CC2)c2c([N+](=O)[O-])c(-c3ccc(F)cc3)c(F)cc2c1=O |
| 3000 ng/mL (≈ 8.15 µM) | O=C(O)c1cn(C2CC2)c2c([N+](=O)[O-])c(-c3ccccc3)c(F)cc2c1=O |

Test system: Aspergillus niger
Assay: Antimicrobial activity against Aspergillus niger ATCC 6275 after 48 hrs by two-fold broth dilution method
Type: functional
Settings: ATCC 6275, 48 h
Procedure, shortened: as §1

| SMILES | MIC |
| --- | --- |
| Clc1ccc(COC(Cn2ccnc2)c2ccc(Cl)cc2Cl)c(Cl)c1 (stereo unspecified) [MICONAZOLE] | 3000 ng/mL (≈ 7.21 µM) |
